Measurements from ChEMBL document CHEMBL3232844, “Synthesis and structure activity relationships of schweinfurthin indoles” (2014).

Columns and labels:
Type in all cases: functional
LOX IMVI = experiment: Cytotoxicity against human LOXIMVI cells
Outline: (§1)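 Tested in a 60-cell-line human tumor panel screen; the read-out is growth inhibition, reported as GI50 for each cell line.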

[1] = Cytotoxicity against human OVCAR4 cells; outline: as §1
[2] = Cytotoxicity against human HCT15 cells; outline: as §1
786-0 = experiment: Cytotoxicity against human 786-0 cells; outline: as §1
A549 = experiment: Cytotoxicity against human A549 cells; outline: as §1
RXF 393 = experiment: Cytotoxicity against human RXF393 cells; outline: as §1
HL-60(TB) = experiment: Cytotoxicity against human HL-60(TB) cells
Outline: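 Tested within the NCI 60-cell-line screen, with GI50 as the read-out. Values are the average of two independent experiments. The lowest concentration tested was 10 nM.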

HCT-116 = experiment: Cytotoxicity against human HCT116 cells; outline: as §1
DU-145 = experiment: Cytotoxicity against human DU145 cells; outline: as §1
T47D = experiment: Cytotoxicity against human T47D cells
Outline: (§2)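 Cell line run as part of the 60-cell-line screening panel; growth inhibition was reported as a GI50 for each line.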

NCI-H226 = experiment: Cytotoxicity against human NCI-H226 cells; outline: as §1
U-251 = experiment: Cytotoxicity against human U251 cells; outline: as §2
[3] = Cytotoxicity against human UACC257 cells; outline: as §2
[4] = Cytotoxicity against human OVCAR5 cells; outline: as §1
A498 = experiment: Cytotoxicity against human A498 cells; outline: as §1
SK-OV-3 = experiment: Cytotoxicity against human SKOV3 cells; outline: as §1
[5] = Cytotoxicity against human OVCAR8 cells; outline: as §1
[6] = Cytotoxicity against human UO31 cells; outline: as §2
ACHN = experiment: Cytotoxicity against human ACHN cells; outline: as §1
BT-549 = experiment: Cytotoxicity against human BT549 cells; outline: as §1
[7] = Cytotoxicity against human OVCAR3 cells; outline: as §1
SN12C = experiment: Cytotoxicity against human SN12C cells; outline: as §1
[8] = read-out: pLC50 (the source's name) (converted)

Compound COc1cc(/C=C/c2cc(O)c3cc[nH]c3c2)cc2c1O[C@]1(C)CC[C@@H](O)C(C)(C)[C@H]1C2 has a GI50 (LOX IMVI) of 0.363 µM, a CC50 (LOX IMVI; [8]) of 4.57 µM and a TGI (LOX IMVI; read-out: pTGI (converted)) of 1.32 µM. It also gave a GI50 ([1]; OVCAR-4) of 3.31 µM, a CC50 ([1]; OVCAR-4, read-out: pLC50 (the source's name) (converted)) greater than 100 µM and a TGI ([1]; OVCAR-4, read-out: pTGI (converted)) of 34.7 µM. It also gave a GI50 ([2]; HCT-15) of 0.324 µM, a CC50 ([2]; HCT-15, read-out: pLC50 (the source's name) (converted)) greater than 100 µM and a TGI ([2]; HCT-15, read-out: pTGI (converted)) of 33.9 µM. The GI50 (786-0) was 0.372 µM, the LC50 (concentration killing 50% of cells) (786-0) was 6.31 µM and the TGI (786-0; read-out: pTGI (converted)) was 1.82 µM. It also gave a GI50 (A549) of 1.48 µM, a TGI (A549; read-out: pTGI (converted)) of 3.72 µM and a GI50 (RXF 393) of 0.115 µM. It also gave an LC50 (RXF 393) of 0.871 µM, a TGI (RXF 393; read-out: pTGI (converted)) of 0.316 µM and a GI50 (HL-60(TB)) of 0.513 µM. The CC50 (HL-60(TB); [8]) was greater than 100 µM, the TGI (HL-60(TB); read-out: pTGI (converted)) was 8.71 µM and the GI50 (HCT-116) was 0.912 µM. For the same compound, the CC50 (HCT-116; [8]) was 6.03 µM, the TGI (HCT-116; read-out: pTGI (converted)) was 2.45 µM and the GI50 (DU-145) was 1.15 µM. It also gave an LC50 (50% lethal concentration) (DU-145) of 25.1 µM, a TGI (DU-145; read-out: pTGI (converted)) of 6.76 µM and a GI50 (T47D) of 5.01 µM. It also gave a CC50 (T47D; [8]) of 83.2 µM, a TGI (T47D; read-out: pTGI (converted)) of 22.4 µM and a GI50 (NCI-H226) of 12 µM. It also gave a CC50 (NCI-H226; [8]) of 70.8 µM, a TGI (NCI-H226; read-out: pTGI (converted)) of 28.8 µM and a GI50 (U-251) of 0.479 µM. The CC50 (U-251; [8]) was greater than 100 µM, the TGI (U-251; read-out: pTGI (converted)) was 13.8 µM and the GI50 ([3]; UACC-257) was 2.34 µM. For the same compound, the CC50 ([3]; UACC-257, read-out: pLC50 (the source's name) (converted)) was 28.8 µM, the TGI ([3]; UACC-257, read-out: pTGI (converted)) was 8.32 µM and the GI50 ([4]; OVCAR-5) was 7.41 µM. The CC50 ([4]; OVCAR-5, read-out: pLC50 (the source's name) (converted)) was greater than 100 µM, the TGI ([4]; OVCAR-5, read-out: pTGI (converted)) was 41.7 µM and the GI50 (A498) was 1.55 µM. It also gave a CC50 (A498; [8]) of 56.2 µM, a TGI (A498; read-out: pTGI (converted)) of 8.91 µM and a GI50 (SK-OV-3) of 1.51 µM. It also gave an LC50 (SK-OV-3) greater than 100 µM, a TGI (SK-OV-3; read-out: pTGI (converted)) of 10 µM and a GI50 ([5]; OVCAR-8) of 1.2 µM. The CC50 ([5]; OVCAR-8, read-out: pLC50 (the source's name) (converted)) was greater than 100 µM, the TGI ([5]; OVCAR-8, read-out: pTGI (converted)) was 30.9 µM and the GI50 ([6]; UO-31) was 0.479 µM. The LC50 ([6]; UO-31) was greater than 100 µM, the TGI ([6]; UO-31, read-out: pTGI (converted)) was 2.04 µM and the GI50 (ACHN) was 1.1 µM. The LC50 (concentration killing 50% of cells) (ACHN) was greater than 100 µM, the TGI (ACHN; read-out: pTGI (converted)) was 14.1 µM and the GI50 (BT-549) was 0.178 µM. The CC50 (BT-549; [8]) was 95.5 µM, the TGI (BT-549; read-out: pTGI (converted)) was 4.57 µM and the GI50 ([7]; OVCAR-3) was 1.82 µM. The CC50 ([7]; OVCAR-3, read-out: pLC50 (the source's name) (converted)) was greater than 100 µM, the TGI ([7]; OVCAR-3, read-out: pTGI (converted)) was 10.5 µM and the GI50 (SN12C) was 7.08 µM. The LC50 (SN12C) was greater than 100 µM.
